Measurements: ChEMBL document CHEMBL1138564, “Microwave-induced synthesis and anti-microbial activities of 7,10,11,12-tetrahydrobenzo[c]acridin-8(9H)-one derivatives” (2009)
≈ marks a conversion by molar mass, not a printed value. Calls of active or inactive are those of the source. No cut-off for these calls is given here.

Legend:
Escherichia coli [1] = test: Antimicrobial activity against Escherichia coli NCIM 2065 at 1000 ug/disk after 24 hrs by disk diffusion method; format: functional; conditions: NCIM 2065, 24 h, read-out: DIZ
Summary of the method: (§1)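 Disc diffusion on Mueller–Hinton agar. 100 µl of bacterial suspension at 10⁸ CFU/ml is spread on the plate. Discs carry test compounds at two loadings, dissolved in DMSO; DMSO alone serves as negative control. Ofloxacin disc is the positive reference. Plates are incubated at 37 °C for 24 h, and the inhibition zone diameter is measured.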

Escherichia coli [2] = test: Antimicrobial activity against Escherichia coli NCIM 2065 at 500 ug/disk after 24 hrs by disk diffusion method; format: functional; conditions: NCIM 2065, 24 h, read-out: DIZ; summary of the method: as §1
Bacillus subtilis = test: Antimicrobial activity against Bacillus subtilis NCIM 2063 at 500 ug/disk after 24 hrs by disk diffusion method; format: functional; conditions: NCIM 2063, 24 h, read-out: DIZ; summary of the method: as §1
Bacillus cereus [3] = test: Antimicrobial activity against Bacillus cereus NCIM 2155 at 500 ug/disk after 24 hrs by disk diffusion method; format: functional; conditions: for zone of inhibition at 500 µg/disc: NCIM 2155, 24 h, read-out: DIZ; summary of the method: as §1
Bacillus cereus [4] = test: Antimicrobial activity against Bacillus cereus NCIM 2155 at 1000 ug/disk after 24 hrs by disk diffusion method; format: functional; conditions: for zone of inhibition at 1000 µg/disc: NCIM 2155, 24 h, read-out: DIZ; summary of the method: as §1
Aliivibrio fischeri [5] = test: Antimicrobial activity against Vibrio fischeri NCIM 2154 at 500 ug/disk after 24 hrs by disk diffusion method; format: functional; conditions: NCIM 2154, 24 h, read-out: DIZ
Summary of the method: (§2)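 Disc diffusion. 100 µl of bacterial suspension at 10⁸ CFU/ml was spread on Mueller–Hinton agar. Discs loaded with test compound dissolved in DMSO were placed on the lawn, with a DMSO-only disc as negative control. Plates were incubated at 37 °C for 24 h, and the inhibition zone diameter was measured.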

[6] = system: Rhodococcus corynebacterioides; test: Antimicrobial activity against Corynebacterium rubrum NCIM 2252 at 500 ug/disk after 24 hrs by disk diffusion method; format: functional; conditions: Rhodococcoides corynebacterioides, NCIM 2252, 24 h; read-out: DIZ; summary of the method: as §1
Salmonella typhimurium = test: Antimicrobial activity against Salmonella Typhimurium NCIM 2501 at 1000 ug/disk after 24 hrs by disk diffusion method; format: functional, Salmonella enterica subsp. enterica serovar Typhimurium; conditions: Salmonella enterica, NCIM 2501, 24 h; read-out: DIZ; summary of the method: as §2
[7] = system: Rhodococcus corynebacterioides; test: Antimicrobial activity against Corynebacterium rubrum NCIM 2252 at 1000 ug/disk after 24 hrs by disk diffusion method; format: functional; conditions: Rhodococcoides corynebacterioides, NCIM 2252, 24 h; read-out: DIZ; summary of the method: as §1
Staphylococcus [8] = test: Antimicrobial activity against Staphylococcus albus NCIM 2178 at 500 ug/disk after 24 hrs by disk diffusion method; format: functional; conditions: NCIM 2178, 24 h, read-out: DIZ; summary of the method: as §2
Staphylococcus [9] = test: Antimicrobial activity against Staphylococcus albus NCIM 2178 at 1000 ug/disk after 24 hrs by disk diffusion method; format: functional; conditions: NCIM 2178, 24 h, read-out: DIZ; summary of the method: as §2
Proteus vulgaris [10] = test: Antimicrobial activity against Proteus vulgaris NCIM 2027 at 500 ug/disk after 24 hrs by disk diffusion method; format: functional; conditions: NCIM 2027, 24 h, read-out: DIZ; summary of the method: as §1
Proteus vulgaris [11] = test: Antimicrobial activity against Proteus vulgaris NCIM 2027 at 1000 ug/disk after 24 hrs by disk diffusion method; format: functional; conditions: NCIM 2027, 24 h, read-out: DIZ; summary of the method: as §1
Aspergillus flavus [12] = test: Antimicrobial activity against Aspergillus flavus NCIM 902 at 500 ug/disk after 72 hrs by disk diffusion method; format: functional; conditions: NCIM 902, 72 h, read-out: DIZ
Summary of the method: (§3)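 Disc diffusion on Sabouraud's dextrose agar. 100 µl of fungal suspension at 10⁶ CFU/ml is spread on the plate. Discs carry test compounds at two loadings in DMSO; DMSO alone is the negative control. Clotrimazole disc is the positive reference. Plates are incubated at 27 °C for 72 h, and the zone of inhibition diameter is measured.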

Aspergillus flavus [13] = test: Antimicrobial activity against Aspergillus flavus NCIM 902 at 1000 ug/disk after 72 hrs by disk diffusion method; format: functional; conditions: NCIM 902, 72 h, read-out: DIZ; summary of the method: as §3
Rhodotorula mucilaginosa = test: Antimicrobial activity against Rhodotorula rubra NCIM 3174 at 500 ug/disk after 72 hrs by disk diffusion method; format: functional; conditions: NCIM 3174, 72 h, read-out: DIZ
Summary of the method: (§4)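 Fungal disc diffusion. 100 µl of suspension at 10⁶ CFU/ml was spread on Sabouraud's dextrose agar. Discs carrying test compound in DMSO were applied, with a DMSO-only disc as negative control. Plates were incubated at 27 °C for 72 h, and the zone of inhibition diameter was measured.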

Aspergillus fumigatus [14] = test: Antimicrobial activity against Aspergillus fumigatus NCIM 902 at 500 ug/disk after 72 hrs by disk diffusion method; format: functional; conditions: for zone of inhibition at 500 µg/disc: NCIM 902, 72 h, read-out: DIZ; summary of the method: as §3
Aspergillus fumigatus [15] = test: Antimicrobial activity against Aspergillus fumigatus NCIM 902 at 1000 ug/disk after 72 hrs by disk diffusion method; format: functional; conditions: for zone of inhibition at 1000 µg/disc: NCIM 902, 72 h, read-out: DIZ; summary of the method: as §3
Aspergillus parasiticus [16] = test: Antimicrobial activity against Aspergillus parasiticus NCIM 904 at 500 ug/disk after 72 hrs by disk diffusion method; format: functional; conditions: NCIM 904, 72 h, read-out: DIZ; summary of the method: as §3
Penicillium chrysogenum [17] = test: Antimicrobial activity against Penicillium chrysogenum NCIM 707 at 500 ug/disk after 72 hrs by disk diffusion method; format: functional; conditions: NCIM 707, 72 h, read-out: DIZ; summary of the method: as §3
Penicillium chrysogenum [18] = test: Antimicrobial activity against Penicillium chrysogenum NCIM 707 at 1000 ug/disk after 72 hrs by disk diffusion method; format: functional; conditions: NCIM 707, 72 h, read-out: DIZ; summary of the method: as §3
Lipomyces lipofer [19] = test: Antimicrobial activity against Lipomyces lipofer NCIM 3252 at 500 ug/disk after 72 hrs by disk diffusion method; format: functional; conditions: for zone of inhibition at 500 µg/disc: NCIM 3252, 72 h, read-out: DIZ; summary of the method: as §3
Lipomyces lipofer [20] = test: Antimicrobial activity against Lipomyces lipofer NCIM 3252 at 1000 ug/disk after 72 hrs by disk diffusion method; format: functional; conditions: NCIM 3252, 72 h, read-out: DIZ; summary of the method: as §3
Klebsiella aerogenes = test: Antimicrobial activity against Klebsiella aerogenes NCIM 2239 at 500 ug/disk after 24 hrs by disk diffusion method; format: functional; conditions: for zone of inhibition at 500 µg/disc: NCIM 2239, 24 h, read-out: DIZ; summary of the method: as §1
Pseudomonas aeruginosa = test: Antimicrobial activity against Pseudomonas aeruginosa NCIM 2200 at 500 ug/disk after 24 hrs by disk diffusion method; format: functional; conditions: NCIM 2200, 24 h, read-out: DIZ; summary of the method: as §2
Aspergillus flavus [21] = test: Antimicrobial activity against Aspergillus flavus NCIM 902 after 72 hrs by serial dilution method; format: functional; conditions: NCIM 535, 72 h, in the assay text read “NCIM 535” for “NCIM 902”
Summary of the method: (§5)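 MIC by broth dilution in Sabouraud's dextrose broth, only for fungi sensitive in disc diffusion. Two-fold serial dilutions of compounds are made in 1 ml broth per tube, range 3.9 to 1000. Inoculated tubes are incubated at 27 °C for 72 h.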

Aspergillus parasiticus [22] = test: Antimicrobial activity against Aspergillus parasiticus NCIM 904 after 72 hrs by serial dilution method; format: functional; conditions: NCIM 904, 72 h; summary of the method: as §5
Trichoderma viride [23] = test: Antimicrobial activity against Trichoderma viride NCIM 1195 after 72 hrs by serial dilution method; format: functional; conditions: NCIM 1195, 72 h
Summary of the method: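 MIC by broth dilution in Sabouraud's dextrose broth, run only on fungi found sensitive in the disc assay. Twofold serial dilutions were made in 1 ml broth per tube, covering 3.9 to 1000. Inoculated tubes were incubated at 27 °C for 72 h.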

Trichoderma viride [24] = test: Antimicrobial activity against Trichoderma viride NCIM 1195 at 500 ug/disk after 72 hrs by disk diffusion method; format: functional; conditions: for zone of inhibition at 500 µg/disc: NCIM 1195, 72 h, read-out: DIZ; summary of the method: as §4
Trichoderma viride [25] = test: Antimicrobial activity against Trichoderma viride NCIM 1195 at 1000 ug/disk after 72 hrs by disk diffusion method; format: functional; conditions: NCIM 1195, 72 h, read-out: DIZ; summary of the method: as §4
Escherichia coli [26] = test: Antimicrobial activity against Escherichia coli NCIM 2065 after 24 hrs by serial dilution method; format: functional; conditions: NCIM 2065, 24 h
Summary of the method: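 Broth dilution MIC in nutrient broth, run only for organisms found sensitive in disc diffusion. Compounds are two-fold serially diluted in 1 ml sterile broth per tube, spanning 3.9 to 1000. Inoculated tubes are incubated at 37 °C for 24 h.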

Aliivibrio fischeri [27] = test: Antimicrobial activity against Vibrio fischeri NCIM 2154 after 24 hrs by serial dilution method; format: functional; conditions: NCIM 2154, 24 h

Compound	zone of inhibition at 1000 µg/disc (Escherichia coli [1]) [mm]	zone of inhibition at 500 µg/disc (Escherichia coli [2]) [mm]	zone of inhibition at 500 µg/disc (Bacillus subtilis) [mm]	zone of inhibition at 500 µg/disc (Aliivibrio fischeri [5]) [mm]	zone of inhibition at 500 µg/disc [6] [mm]	zone of inhibition at 1000 µg/disc (Salmonella typhimurium) [mm]	zone of inhibition at 1000 µg/disc [7] [mm]	zone of inhibition at 500 µg/disc (Staphylococcus [8]) [mm]	zone of inhibition at 1000 µg/disc (Staphylococcus [9]) [mm]	zone of inhibition at 500 µg/disc (Proteus vulgaris [10]) [mm]	zone of inhibition at 1000 µg/disc (Proteus vulgaris [11]) [mm]	zone of inhibition at 500 µg/disc (Aspergillus flavus [12]) [mm]	zone of inhibition at 1000 µg/disc (Aspergillus flavus [13]) [mm]	zone of inhibition at 500 µg/disc (Rhodotorula mucilaginosa) [mm]	zone of inhibition at 500 µg/disc (Aspergillus parasiticus [16]) [mm]	zone of inhibition at 500 µg/disc (Penicillium chrysogenum [17]) [mm]	zone of inhibition at 1000 µg/disc (Penicillium chrysogenum [18]) [mm]	zone of inhibition at 1000 µg/disc (Lipomyces lipofer [20]) [mm]	zone of inhibition at 500 µg/disc (Pseudomonas aeruginosa) [mm]	MIC (Aspergillus flavus [21]) [µg/mL]	other results
O=C1CCCC2=C1C(c1ccc(O)cc1)c1ccc3ccccc3c1N2 (stereo unspecified)	9	7	9	7	7	9	9	8	10	7	9	7	8	12	12	9	10	11	7	125 (≈ 366 µM)	diameter of the inhibition zone (DIZ) (Bacillus cereus [3]): inactive; diameter of the inhibition zone (DIZ) (Bacillus cereus [4]): inactive; diameter of the inhibition zone (DIZ) (Aspergillus fumigatus [14]): inactive; diameter of the inhibition zone (DIZ) (Aspergillus fumigatus [15]): inactive; zone of inhibition at 500 µg/disc (Lipomyces lipofer [19]): 10 mm; zone of inhibition at 500 µg/disc (Klebsiella aerogenes): 7 mm; MIC (Aspergillus parasiticus [22]): 15.6 µg/mL (≈ 45.7 µM); MIC (Trichoderma viride [23]): 31.2 µg/mL (≈ 91.4 µM); zone of inhibition at 500 µg/disc (Trichoderma viride [24]): 10 mm; zone of inhibition at 1000 µg/disc (Trichoderma viride [25]): 11 mm; MIC (Escherichia coli [26]): 125 µg/mL (≈ 366 µM); MIC (Aliivibrio fischeri [27]): 125 µg/mL (≈ 366 µM)
O=C1CCCC2=C1C(c1ccc(Cl)cc1)c1ccc3ccccc3c1N2 (stereo unspecified)	8	7	8	8	7	11	8	8	10	7	9	7	10	12	10	7	8	9	7	62.5 (≈ 174 µM)	zone of inhibition at 500 µg/disc (Bacillus cereus [3]): 10 mm; zone of inhibition at 1000 µg/disc (Bacillus cereus [4]): 13 mm; zone of inhibition at 500 µg/disc (Aspergillus fumigatus [14]): 8 mm; zone of inhibition at 1000 µg/disc (Aspergillus fumigatus [15]): 10 mm; diameter of the inhibition zone (DIZ) (Lipomyces lipofer [19]): inactive; diameter of the inhibition zone (DIZ) (Klebsiella aerogenes): inactive; MIC (Aspergillus parasiticus [22]): 31.2 µg/mL (≈ 86.7 µM); MIC (Trichoderma viride [23]): 125 µg/mL (≈ 347 µM); diameter of the inhibition zone (DIZ) (Trichoderma viride [24]): inactive; zone of inhibition at 1000 µg/disc (Trichoderma viride [25]): 8 mm; MIC (Escherichia coli [26]): 62.5 µg/mL (≈ 174 µM); MIC (Aliivibrio fischeri [27]): 62.5 µg/mL (≈ 174 µM)
CC1(C)CC(=O)C2=C(C1)Nc1c(ccc3ccccc13)C2c1cccc([N+](=O)[O-])c1 (stereo unspecified)	15	10	9	7	8	13	9	7	9	7	9	9	13	10	10	8	11	11	7	15.6 (≈ 39.2 µM)	zone of inhibition at 500 µg/disc (Bacillus cereus [3]): 10 mm; zone of inhibition at 1000 µg/disc (Bacillus cereus [4]): 13 mm; zone of inhibition at 500 µg/disc (Aspergillus fumigatus [14]): 8 mm; zone of inhibition at 1000 µg/disc (Aspergillus fumigatus [15]): 10 mm; zone of inhibition at 500 µg/disc (Lipomyces lipofer [19]): 8 mm; zone of inhibition at 500 µg/disc (Klebsiella aerogenes): 8 mm; MIC (Aspergillus parasiticus [22]): 3.9 µg/mL (≈ 9.79 µM); MIC (Trichoderma viride [23]): 31.2 µg/mL (≈ 78.3 µM); zone of inhibition at 500 µg/disc (Trichoderma viride [24]): 10 mm; zone of inhibition at 1000 µg/disc (Trichoderma viride [25]): 12 mm; MIC (Escherichia coli [26]): 3.9 µg/mL (≈ 9.79 µM); MIC (Aliivibrio fischeri [27]): 62.5 µg/mL (≈ 157 µM)
